{"data": "Experimental data from different studies", "CHRM2": "Muscarinic acetylcholine receptor M2 (CHRM2, Homo sapiens, UniProt P08172)", "PTGES": "Prostaglandin E synthase (PTGES, Homo sapiens, UniProt O14684)", "note": "Protocols differ between the studies behind these lines."}
{"SMILES": "CCCCCCCCCCCCNCCCc1ccc([N+](=O)[O-])cc1", "target": "CHRM2", "effect on": "ligand displacement", "technique": "radioligand", "endpoint": "Ki", "result": "5.6 µM"}
{"SMILES": "CC(C)[N+](C)(CCC(C(N)=O)(c1ccccc1)c1ccccc1)C(C)C", "target": "CHRM2", "effect on": "ligand displacement", "technique": "radioligand", "endpoint": "IC50", "result": "0.007 µM"}
{"SMILES": "CCCCCc1cc(O)c2c(c1)OC(C)(C)[C@@H]1CCC(C)=C[C@@H]21", "target": "PTGES", "effect on": "enzyme activity", "mode": "inhibitor", "endpoint": "IC50", "result": "> 10 µM"}
{"SMILES": "CC(C)C[C@H](NC(=O)CNC(=O)[C@H](C)NC(=O)c1ccc(S[C@@H]2O[C@H](CO)[C@H](O)[C@H](O)[C@H]2O)cc1)C(=O)N[C@@H](C)C(=O)N[C@H]1CCN(c2cc3c(cc2F)c(=O)c(C(=O)O)cn3C2CC2)C1", "target": "PA-I galactophilic lectin (lecA, Pseudomonas aeruginosa, UniProt Q05097)", "effect on": "ligand displacement", "technique": "FP", "endpoint": "Ki", "result": "12 µM"}
{"SMILES": "CC(C)(C)[C@H](NC(=O)C(F)(F)F)C(=O)N1C[C@H]2[C@@H]([C@H]1C(=O)N[C@H](C#N)C[C@@H]1CCNC1=O)C2(C)C", "target": "Organic anion transporter 3 (SLC22A8, Homo sapiens, UniProt Q8TCC7)", "effect on": "transporter uptake", "mode": "inhibitor", "endpoint": "Ki", "result": "521 µM"}
{"SMILES": "CC(C)C[C@H](NC(=O)[C@H](Cc1ccccc1)NC(=O)[C@H](Cc1ccc(O)cc1)NC(=O)CNC(=O)[C@H](CCCCN)NC(=O)[C@H](CO)NC(=O)[C@H](CCC(N)=O)NC(=O)CNC(=O)[C@@H](NC(=O)[C@H](CO)NC(=O)[C@@H]1CCCN1C(=O)[C@H](CO)NC(=O)[C@H](CCC(N)=O)NC(=O)[C@H](Cc1ccc(O)cc1)NC(=O)[C@H](CCC(=O)O)NC(=O)[C@H](C)NC(=O)[C@H](CCCCN)NC(=O)[C@@H](N)Cc1ccccc1)C(C)C)C(=O)N[C@@H](Cc1ccccc1)C(=O)N[C@@H](CCCNC(=N)N)C(=O)N1CCC[C@H]1C(=O)N[C@@H](CCCNC(=N)N)C(=O)N[C@@H](CC(N)=O)C(N)=O", "target": "Neuromedin-U receptor 1 (Mus musculus, UniProt O55040)", "effect on": "β-arrestin recruitment", "mode": "agonist", "endpoint": "EC50", "result": "0.000501 µM"}
{"SMILES": "CCCCCCCNCCCc1ccc([N+](=O)[O-])cc1", "target": "CHRM2", "effect on": "ligand displacement", "technique": "radioligand", "endpoint": "Ki", "result": "3.2 µM"}
{"SMILES": "CCCCCc1cc(O)c2c(c1)OC(C)(C)c1ccc(C)cc1-2", "target": "PTGES", "effect on": "enzyme activity", "mode": "inhibitor", "endpoint": "IC50", "result": "> 10 µM"}
